Reference: ChEMBL document CHEMBL1145806, “Discovery and structural modification of inhibitors of methionine aminopeptidases from Escherichia coli and Saccharomyces cerevisiae” (J Med Chem, 2003)
In brackets after ≈: the same amount, converted by molar mass.

Assays:
[1] = target: T1, Methionine aminopeptidase 1 (Saccharomyces cerevisiae S288c, UniProt Q01662); assay: Inhibitory activity against type I methionine aminopeptidase from Saccharomyces cerevisiae
T1 sequence (Q01662 whole entry): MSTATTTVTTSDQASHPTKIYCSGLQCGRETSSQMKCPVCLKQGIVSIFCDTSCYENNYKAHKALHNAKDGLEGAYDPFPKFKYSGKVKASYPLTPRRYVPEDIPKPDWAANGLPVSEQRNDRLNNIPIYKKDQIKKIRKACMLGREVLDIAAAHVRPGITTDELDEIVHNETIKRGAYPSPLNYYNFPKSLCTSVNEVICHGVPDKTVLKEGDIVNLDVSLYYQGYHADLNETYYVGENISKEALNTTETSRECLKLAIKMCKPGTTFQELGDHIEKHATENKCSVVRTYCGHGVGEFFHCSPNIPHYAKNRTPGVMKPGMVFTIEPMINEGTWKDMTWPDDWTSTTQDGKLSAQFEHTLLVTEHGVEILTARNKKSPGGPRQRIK
Summary of the method: (§1)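 Co(II)-activated enzyme: preincubated 30 min in 25 mM HEPES pH 7.5, 150 mM KCl, 15 mM methionine, 500 μM CoCl2. Chromogenic assay in 50 mM MOPS pH 7.0 with 1 mM DTNB and 100 μM thiopeptolide Met-S-Gly-Phe-OH. Final enzyme was 150 nM for EcMetAP1 and 330 nM for ScMetAP1. Hydrolysis read at 412 nm for 60 s. IC50 from inhibitor dilutions, […].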

[2] = target: T2, Methionine aminopeptidase (Escherichia coli K-12, UniProt P0AE18); assay: Inhibitory activity against Methionine aminopeptidase 1 from Escherichia coli; summary of the method: as §1
T2 sequence (P0AE18 whole entry): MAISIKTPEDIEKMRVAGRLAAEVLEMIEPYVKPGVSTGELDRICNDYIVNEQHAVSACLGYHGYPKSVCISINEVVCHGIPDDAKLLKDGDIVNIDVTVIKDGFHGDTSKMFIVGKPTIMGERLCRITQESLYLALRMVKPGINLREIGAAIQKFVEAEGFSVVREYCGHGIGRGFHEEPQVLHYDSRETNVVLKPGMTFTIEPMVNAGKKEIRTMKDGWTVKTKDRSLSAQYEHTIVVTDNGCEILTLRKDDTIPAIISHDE

Escherichia coli [3] = assay: Selectivity of inhibitory activity of Methionine aminopeptidase 1 from Escherichia coli to Methionine aminopeptidase 1 from Saccharomyces cerevisiae
Escherichia coli [4] = assay: Antibacterial activity against enteropathogenic Escherichia coli ATCC 25922 was determined after 24 hr; format: functional; details: ATCC 25922, 24 h
Pseudomonas aeruginosa = assay: Antibacterial activity against Pseudomonas aeruginosa ATCC 27853 was determined after 24 hr; format: functional; details: ATCC 27853, 24 h
Staphylococcus aureus = assay: Antibacterial activity against Staphylococcus aureus ATCC 25923 was determined after 24 hr; format: functional; details: ATCC 25923, 24 h

CO[C@@H]1[C@H](OC(=O)/C=C/C=C/C=C/C=C/C(=O)O)CC[C@]2(CO2)[C@H]1[C@@]1(C)O[C@@H]1CC=C(C)C [FUMAGILLIN]
IC50 [1]: > 100 µM
IC50 [2]: > 100 µM

CC(=O)Oc1ccccc1C(=O)Oc1cccnc1C(=O)Nc1nccs1
IC50 [1]: 15 µM
Ratio (Escherichia coli [3]): 0.11
IC50 [2]: 1.6 µM

CC(C)(C)C(=O)Oc1cccnc1C(=O)Nc1nccs1
IC50 [1]: 0.78 µM
Ratio (Escherichia coli [3]): 0.87
IC50 [2]: 0.68 µM

CCC(=O)Oc1cccnc1C(=O)Nc1nccs1
MIC (Escherichia coli [4]): 250 µg/mL (≈ 902 µM)
IC50 [1]: 0.38 µM
Ratio (Escherichia coli [3]): 14
MIC (Pseudomonas aeruginosa): 500 µg/mL (≈ 1800 µM)
MIC (Staphylococcus aureus): 125 µg/mL (≈ 451 µM)
IC50 [2]: 5.4 µM

C=C(C)CC(=O)Nc1cccnc1C(=O)Nc1nccs1
IC50 [1]: 4.67 µM
Ratio (Escherichia coli [3]): 0.032
IC50 [2]: 0.15 µM

COc1ccccc1/C=C/C(=O)Oc1cccnc1C(=O)Nc1nccs1
IC50 [1]: 9.9 µM
Ratio (Escherichia coli [3]): 0.21
IC50 [2]: 2.1 µM

CCCC[C@@H](N)[C@H](O)C(=O)N[C@@H](C)C(=O)N[C@@H](CC(C)C)C(=O)OC
IC50 [1]: 95.1 µM
IC50 [2]: 22.9 µM

O=CNc1cccnc1C(=O)Nc1nccs1
MIC (Escherichia coli [4]): 125 µg/mL (≈ 503 µM)
IC50 [1]: 0.32 µM
Ratio (Escherichia coli [3]): 1
MIC (Pseudomonas aeruginosa): 500 µg/mL (≈ 2010 µM)
MIC (Staphylococcus aureus): 62.5 µg/mL (≈ 252 µM)
IC50 [2]: 0.33 µM

CC(C)=CCCC(=O)Nc1cccnc1C(=O)Nc1nccs1
IC50 [1]: 0.31 µM
Ratio (Escherichia coli [3]): 2
IC50 [2]: 0.61 µM

C/C=C(\C)C(=O)Nc1cccnc1C(=O)Nc1nccs1
IC50 [1]: 10.9 µM
Ratio (Escherichia coli [3]): 0.026
IC50 [2]: 0.28 µM

CC(C)COC(=O)Nc1cccnc1C(=O)Nc1nccs1
IC50 [1]: 53.7 µM
Ratio (Escherichia coli [3]): 0.036
IC50 [2]: 1.92 µM

COc1ccccc1C(=O)Oc1cccnc1C(=O)Nc1nccs1
IC50 [1]: 0.55 µM
Ratio (Escherichia coli [3]): 3.1
IC50 [2]: 1.7 µM

O=C(Nc1cccnc1C(=O)Nc1nccs1)c1cccc(F)c1
IC50 [1]: > 100 µM
Ratio (Escherichia coli [3]): < 0.0071
IC50 [2]: 0.71 µM

O=C(Nc1nccs1)c1ncccc1O
IC50 [1]: 4.86 µM
Ratio (Escherichia coli [3]): 0.38
IC50 [2]: 1.87 µM

O=C(Oc1cccnc1C(=O)Nc1nccs1)c1ccc(F)cc1
IC50 [1]: 62 µM
Ratio (Escherichia coli [3]): 0.018
IC50 [2]: 1.1 µM

O=C(Cc1ccccc1)Nc1cccnc1C(=O)Nc1nccs1
IC50 [1]: 0.82 µM
Ratio (Escherichia coli [3]): 0.49
IC50 [2]: 0.4 µM

O=C(Nc1nccs1)c1ncccc1NC(=O)C1CCCCC1
IC50 [1]: > 100 µM
Ratio (Escherichia coli [3]): < 0.0087
IC50 [2]: 0.87 µM

CC(C)(C)OC(=O)Nc1cccnc1C(=O)Nc1nccs1
IC50 [1]: 3.35 µM
Ratio (Escherichia coli [3]): 0.054
IC50 [2]: 0.18 µM

COc1cccc(C(=O)Oc2cccnc2C(=O)Nc2nccs2)c1[N+](=O)[O-]
IC50 [1]: 3.02 µM
Ratio (Escherichia coli [3]): 0.56
IC50 [2]: 1.7 µM

O=C(Nc1cccnc1C(=O)Nc1nccs1)c1ccc(F)cc1
IC50 [1]: > 100 µM
Ratio (Escherichia coli [3]): < 0.0136
IC50 [2]: 1.36 µM

CC(C)=CC(=O)Oc1cccnc1C(=O)Nc1nccs1
IC50 [1]: 0.49 µM
Ratio (Escherichia coli [3]): 5.3
IC50 [2]: 2.6 µM

O=C(Nc1nccs1)c1ncccc1OC(=O)C1CCCCC1
IC50 [1]: 0.32 µM
Ratio (Escherichia coli [3]): 7.5
IC50 [2]: 2.39 µM

Nc1cccnc1C(=O)Nc1nccs1
IC50 [1]: 32.8 µM
Ratio (Escherichia coli [3]): 0.052
IC50 [2]: 1.7 µM

CCCCCC(=O)Oc1cccnc1C(=O)Nc1nccs1
IC50 [1]: 1.74 µM
Ratio (Escherichia coli [3]): 0.59
IC50 [2]: 1.02 µM

O=C(Oc1cccnc1C(=O)Nc1nccs1)c1ccccc1[N+](=O)[O-]
IC50 [1]: > 100 µM
Ratio (Escherichia coli [3]): < 0.021
IC50 [2]: 2.1 µM

O=C(Oc1cccnc1C(=O)Nc1nccs1)c1ccc(F)c(Br)c1
IC50 [1]: 3.4 µM
Ratio (Escherichia coli [3]): 0.74
IC50 [2]: 2.5 µM

O=C(Nc1cccnc1C(=O)Nc1nccs1)c1ccccc1F
MIC (Escherichia coli [4]): 250 µg/mL (≈ 730 µM)
IC50 [1]: > 100 µM
Ratio (Escherichia coli [3]): < 0.0028
MIC (Pseudomonas aeruginosa): 250 µg/mL (≈ 730 µM)
MIC (Staphylococcus aureus): 15.6 µg/mL (≈ 45.6 µM)
IC50 [2]: 0.28 µM

CCC(=O)Nc1cccnc1C(=O)Nc1nccs1
IC50 [1]: 0.35 µM
Ratio (Escherichia coli [3]): 0.74
IC50 [2]: 0.26 µM

O=C(Nc1nccs1)c1ccccn1
MIC (Escherichia coli [4]): 12.5 µg/mL (≈ 60.9 µM)
IC50 [1]: 7 µM
Ratio (Escherichia coli [3]): 0.71
MIC (Pseudomonas aeruginosa): 250 µg/mL (≈ 1220 µM)
MIC (Staphylococcus aureus): 2 µg/mL (≈ 9.74 µM)
IC50 [2]: 5 µM

C=CCC(=O)Nc1cccnc1C(=O)Nc1nccs1
MIC (Escherichia coli [4]): 125 µg/mL (≈ 434 µM)
IC50 [1]: 0.38 µM
Ratio (Escherichia coli [3]): 0.34
MIC (Pseudomonas aeruginosa): 500 µg/mL (≈ 1730 µM)
MIC (Staphylococcus aureus): 62.5 µg/mL (≈ 217 µM)
IC50 [2]: 0.13 µM

O=C(Oc1cccnc1C(=O)Nc1nccs1)c1cccc(F)c1
IC50 [1]: > 100 µM
Ratio (Escherichia coli [3]): < 0.0095
IC50 [2]: 0.95 µM

CC(C)(C)C(=O)Nc1cccnc1C(=O)Nc1nccs1
IC50 [1]: 0.34 µM
Ratio (Escherichia coli [3]): 1.59
IC50 [2]: 0.54 µM

C/C=C(\C)C(=O)Oc1cccnc1C(=O)Nc1nccs1
IC50 [1]: 0.39 µM
Ratio (Escherichia coli [3]): 11
IC50 [2]: 4.4 µM

O=C(Oc1cccnc1C(=O)Nc1nccs1)c1ccccc1
IC50 [1]: 1.03 µM
Ratio (Escherichia coli [3]): 1.2
IC50 [2]: 1.22 µM

O=C(Oc1cccnc1C(=O)Nc1nccs1)c1ccccc1I
IC50 [1]: 0.89 µM
Ratio (Escherichia coli [3]): 1.5
IC50 [2]: 1.3 µM

CCCCCC(=O)Nc1cccnc1C(=O)Nc1nccs1
IC50 [1]: 0.62 µM
Ratio (Escherichia coli [3]): 0.61
IC50 [2]: 0.38 µM

O=C(Nc1nccs1)c1ncccc1NC(=O)C(F)(F)F
IC50 [1]: 4.92 µM
Ratio (Escherichia coli [3]): 0.069
IC50 [2]: 0.34 µM

O=C(Nc1cccnc1C(=O)Nc1nccs1)c1ccccc1
IC50 [1]: > 100 µM
Ratio (Escherichia coli [3]): < 0.0089
IC50 [2]: 0.89 µM

O=C(Cc1ccccc1)Oc1cccnc1C(=O)Nc1nccs1
IC50 [1]: 0.2 µM
Ratio (Escherichia coli [3]): 2.7
IC50 [2]: 0.54 µM

O=C(Oc1cccnc1C(=O)Nc1nccs1)c1cccc([N+](=O)[O-])c1
IC50 [1]: > 100 µM
Ratio (Escherichia coli [3]): < 0.006
IC50 [2]: 0.6 µM

O=C(Oc1cccnc1C(=O)Nc1nccs1)c1ccccc1F
IC50 [1]: 16 µM
Ratio (Escherichia coli [3]): 0.052
IC50 [2]: 0.83 µM

CC(C)=CC(=O)Nc1cccnc1C(=O)Nc1nccs1
IC50 [1]: 0.77 µM
Ratio (Escherichia coli [3]): 0.29
IC50 [2]: 0.22 µM

CC(C)=CCC(=O)Nc1cccnc1C(=O)Nc1nccs1
IC50 [1]: 0.14 µM
Ratio (Escherichia coli [3]): 1.71
IC50 [2]: 0.24 µM
